{
  "source": "paper PMC8605766",
  "about": "(ACS chemical neuroscience, 2021)",
  "key": {"MS patients": {"tested_on": "MS patients", "details": "particularly deep gray matter structures; cited from earlier work"}, "S1PR1": {"biological_target": "S1PR1 (Rattus norvegicus, UniProt P48303)", "sequence (P48303 whole entry)": "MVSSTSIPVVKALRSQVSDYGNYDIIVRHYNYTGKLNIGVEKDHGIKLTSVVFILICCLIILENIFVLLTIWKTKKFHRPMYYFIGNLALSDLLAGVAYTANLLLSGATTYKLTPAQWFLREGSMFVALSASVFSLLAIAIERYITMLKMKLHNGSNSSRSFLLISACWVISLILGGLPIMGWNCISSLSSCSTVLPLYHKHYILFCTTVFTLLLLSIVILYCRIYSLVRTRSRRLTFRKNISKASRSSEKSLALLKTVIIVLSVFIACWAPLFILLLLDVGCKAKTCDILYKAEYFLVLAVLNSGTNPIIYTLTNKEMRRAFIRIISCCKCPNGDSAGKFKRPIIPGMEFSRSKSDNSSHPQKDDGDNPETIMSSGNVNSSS", "assay": "In vitro autoradiography of [^3H]CS1P1 in the rat brain and spinal cord", "type": "binding", "details": "10 μM NIBR-0213", "procedure,_shortened": "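Frozen 14 μm sections from adult SD rat brain and spinal cord, pre-incubated 5 min at RT in HBSS with 10 mM HEPES, 5 mM MgCl₂, 0.2% BSA, 0.1 mM EDTA, pH 7.4. Labelled with 0.5 nM radioligand, 1 h at RT with shaking. […] Washed 3 × 5 min, ice-cold water dip, air-dried overnight. Film exposure 15 days with tritium standards. Specific binding = total − nonspecific in randomly chosen ROIs.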"}, "[1]": {"biological_target": "recombinant human S1PR1 (hS1PR1) membranes (Homo sapiens, UniProt P21453)", "sequence (P21453 whole entry)": "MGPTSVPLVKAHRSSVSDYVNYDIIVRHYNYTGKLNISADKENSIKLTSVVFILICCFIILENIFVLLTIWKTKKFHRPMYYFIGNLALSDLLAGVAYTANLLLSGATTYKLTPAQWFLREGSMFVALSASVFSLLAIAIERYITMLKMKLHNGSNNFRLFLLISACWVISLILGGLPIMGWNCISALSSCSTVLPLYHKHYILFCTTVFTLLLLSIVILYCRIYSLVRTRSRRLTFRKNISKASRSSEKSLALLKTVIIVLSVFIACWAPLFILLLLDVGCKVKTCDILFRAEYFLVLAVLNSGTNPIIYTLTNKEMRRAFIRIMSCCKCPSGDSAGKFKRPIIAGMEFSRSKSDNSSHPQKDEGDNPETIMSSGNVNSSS", "assay": "Competition binding assay against [^3H]CS1P1 with recombinant hS1PR1 membranes", "details": "displacement of 8 nM [^3H]CS1P1, recombinant hS1PR1 membranes"}},
  "note": "Where “and” joins values, the source holds several entries; their conditions need not be identical. Equal values may be shown once.",
  "data": [
    {"compound": "CCCCCCCCc1ccc(CCC(N)(CO)CO)cc1", "note": "[fingolimod]", "values": [
      {"measurement": "effect on brain atrophy", "setting": "MS patients", "result": "reduced brain atrophy"}
    ]},
    {"compound": "Cc1cc([C@@H](C)Nc2cccc(-c3cc(C)c(C(=O)N[C@@H](C)C(=O)O)c(C)c3)c2)ccc1Cl", "note": "[NIBR-0213]", "values": [
      {"measurement": "blocking of [^3H]CS1P1 radioactivity", "setting": "S1PR1", "result": "can be blocked"}
    ]},
    {"compound": "CCCCCCCCCCCCC/C=C/[C@@H](O)[C@@H](N)COP(=O)(O)O", "note": "[S1P, Sphingosine-1-phosphate]", "values": [
      {"measurement": "Ki", "setting": "[1]", "result": "< 10 nM and 5.7 nM"}
    ]}
  ]
}
